Reference: ChEMBL document CHEMBL1154396, “1-(5-Carboxyindol-1-yl)propan-2-ones as inhibitors of human cytosolic phospholipase A2alpha: synthesis and properties of bioisosteric benzimidazole, benzotriazole and indazole analogues” (Bioorg Med Chem Lett, 2009)
≈ marks a conversion by molar mass, not a printed value.

Columns and labels:
[1] = tested on: Liver microsomes; assay: Metabolic stability in rat liver microsomes; type: ADME, Microsome
Method in brief: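 Rat liver microsomes incubated aerobically with test compound, with and without NADPH, stopped after 30 min. Parent remaining in the NADPH incubation quantified by reversed-phase HPLC with UV detection against the NADPH-free reference incubation and given as percent remaining. Main metabolite structure confirmed by LC/MS. Mean of at least two independent determinations.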

[2] = Thermodynamic solubility in sodium phosphate buffer at pH 7.4; type: physicochemical
Method in brief: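 Thermodynamic method: solid compound suspended in sodium phosphate buffer pH 7.4, sonicated 10 min, then shaken 20 h at room temperature. Undissolved material removed by centrifugation, and dissolved concentration in the aqueous phase measured by HPLC.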

[3] = target: T1, Cytosolic phospholipase A2 (Homo sapiens, UniProt P47712); assay: Inhibition of cPLA2 in human platelets assessed as arachidonic acid release
T1 sequence (P47712 whole entry): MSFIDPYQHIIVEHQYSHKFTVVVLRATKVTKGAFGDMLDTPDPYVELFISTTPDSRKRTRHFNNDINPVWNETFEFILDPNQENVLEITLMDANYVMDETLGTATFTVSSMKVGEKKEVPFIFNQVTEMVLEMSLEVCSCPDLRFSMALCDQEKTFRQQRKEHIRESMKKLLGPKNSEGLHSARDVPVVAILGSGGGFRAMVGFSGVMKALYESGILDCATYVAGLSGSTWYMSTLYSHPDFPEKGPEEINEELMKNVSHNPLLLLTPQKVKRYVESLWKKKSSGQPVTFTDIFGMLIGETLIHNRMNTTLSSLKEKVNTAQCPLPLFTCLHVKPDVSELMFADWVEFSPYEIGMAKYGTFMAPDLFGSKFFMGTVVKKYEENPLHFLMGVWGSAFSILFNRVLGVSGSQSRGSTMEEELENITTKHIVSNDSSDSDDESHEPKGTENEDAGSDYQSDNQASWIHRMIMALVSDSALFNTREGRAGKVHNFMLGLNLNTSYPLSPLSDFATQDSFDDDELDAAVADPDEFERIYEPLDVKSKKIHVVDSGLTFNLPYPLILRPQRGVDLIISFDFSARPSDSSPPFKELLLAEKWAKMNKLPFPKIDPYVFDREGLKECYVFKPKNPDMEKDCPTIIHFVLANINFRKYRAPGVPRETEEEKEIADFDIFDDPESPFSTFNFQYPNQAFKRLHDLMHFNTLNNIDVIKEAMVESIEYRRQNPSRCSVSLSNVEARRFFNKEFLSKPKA
Method in brief: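 cPLA2α purified from human platelets; substrate covesicles of 1-stearoyl-2-arachidonoyl-sn-glycero-3-phosphocholine (SAPC) with 1,2-dioleoyl-sn-glycerol (DOG). Arachidonic acid released from SAPC after 60 min incubation quantified by reversed-phase HPLC, UV 200 nm; inhibition from release with vs without compound. IC50 values are means of at least two independent determinations.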

SMILES	Stability [1] [%]	solubility thermodynamic [2] [µg/mL]	IC50 [3] [nM]
CCCCCCCCc1ccc(OCC(=O)Cn2ccc3ccc(C(=O)O)cc32)cc1	39	< 1	–
CCCCCCCCc1ccc(OCC(=O)Cn2nnc3cc(C(=O)O)ccc32)cc1	43	< 1	26
CCCCCCCCc1ccc(OCC(=O)Cn2ncc3ccc(C(=O)O)cc32)cc1	36	5 (≈ 11.8 µM)	26
CCCCCCCCc1ccc(OCC(=O)Cn2ncc3cc(C(=O)O)ccc32)cc1	64	< 1	5
CCCCCCCCc1ccc(OCC(=O)Cn2cnc3ccc(C(=O)O)cc32)cc1	40	7 (≈ 16.6 µM)	85
CCCCCCCCc1ccc(OCC(=O)Cn2cnc3cc(C(=O)O)ccc32)cc1	49	22 (≈ 52.1 µM)	150
CCCCCCCCc1ccc(OCC(=O)Cn2nnc3ccc(C(=O)O)cc32)cc1	44	2 (≈ 4.72 µM)	16
